Shown are actives, neighbours in structure and some others; about 2.3% of the full set was active somewhere.
pPAFAH inh – pPAFAH (human) enzyme inhibition. recombinant pPAFAH, FP-rhodamine probe fluorescence polarization. inhibition, % at 3.39 µM. actives 1.5% (n = 330,000);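 active = inhibition above the mean inhibition across the screen plus 3 SD, cut at about 25% in these data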;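 note: inhibitors block binding of the rhodamine activity-based probe so polarization drops; 0% = enzyme with DMSO and 100% = wells lacking pPAFAH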
ABHD4 inh – inhibitors of mouse ABHD4 | actives 0.54% (n = 370,000) | Q8VD66 | purified mABHD4, FP-Rh probe fluorescence polarization | inhibition, % at 8.92 µM | AID 720543;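 active = inhibition exceeding the mean over every tested compound plus 3 SD, cut at about 30% in these data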;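 note: 0% = plate median of compound wells and 100% = S159A mutant with DMSO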
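Material: mouse ABHD4 enzyme, wild type; Benchmarks: S159A mutant high control, sample median low control; Buffer or medium: HEPES pH 7.0, NaCl, Pluronic buffer; Signal: fluorescence polarization; Read-out: percent inhibition of probe binding, normalized to plate controls; Timing: pre-incubation 45 min, probe exposure 60 min, at 25 °C; Dosing: 8.92 µM, single dose.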
TCR-CD3 inh – blocks the human TCR-CD3 interaction. TAMRA-labeled TCR probe fluorescence, biochemical. inhibition, % at 9.4 µM. actives 0.37% (n = 360,000). AID 651800; in the data active = inhibition above about 19%;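 note: recombinant mutant TCR 2C K166C tagged with TAMRA read by polarization; 0% = receptor in buffer alone and 100% = receptor with positive control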
HTRA1 inh – HTRA1 (human) protease inhibition | Q92743 | recombinant HTRA1, FP-rhodamine activity-based probe, fluorescence polarization | inhibition, % at 5.96 µM | actives 0.5% (n = 340,000) | AID 504803; in the data active = inhibition above about 36%;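 note: 0% = enzyme with DMSO and 100% = wells lacking enzyme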
Target sequence (Q92743 whole entry, looked up): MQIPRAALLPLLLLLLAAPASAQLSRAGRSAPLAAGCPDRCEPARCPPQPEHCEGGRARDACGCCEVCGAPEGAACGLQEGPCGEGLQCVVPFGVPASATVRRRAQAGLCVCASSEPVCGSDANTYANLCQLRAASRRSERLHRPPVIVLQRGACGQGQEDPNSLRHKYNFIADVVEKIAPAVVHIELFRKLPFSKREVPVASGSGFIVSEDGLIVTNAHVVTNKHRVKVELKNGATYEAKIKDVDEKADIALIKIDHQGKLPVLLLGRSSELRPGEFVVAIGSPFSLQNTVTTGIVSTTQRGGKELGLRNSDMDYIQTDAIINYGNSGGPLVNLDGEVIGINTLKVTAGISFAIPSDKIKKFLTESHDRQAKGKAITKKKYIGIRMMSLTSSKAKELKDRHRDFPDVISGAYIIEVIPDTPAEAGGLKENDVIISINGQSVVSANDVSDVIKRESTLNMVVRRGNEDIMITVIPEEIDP
SIAE inh – blocks human sialic acid acetylesterase; actives 0.69% (n = 370,000); SIAE FP-Rh probe binding, fluorescence polarization; Q9HAT2; inhibition, % at 9.66 µM;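 active = inhibition above a cutoff: mean of compounds within the control limits plus 3 SD of those, cut at about 17% in these data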;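 note: 0% = plate median of compound wells and 100% = probe without SIAE protein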
An asterisk follows results filed as active; . = not tested or not shown.

SMILES	pPAFAH inh	ABHD4 inh	TCR-CD3 inh	HTRA1 inh	SIAE inh
O=C(COc1ccccc1)Nc1ccccc1F	4	4	-3	4	5
Cc1ccc(OCC(=O)Nc2ccc3c(c2)nc(CCN2CCN(c4ccccn4)CC2)n3C)cc1	.	1	-5	-4	3
OC(c1ccccc1)(c1ccccc1)C1CCN(CCCOc2ccc3c(c2)CCCC3)CC1	.	29	-5	.	-4
O=C(Nc1ccc2c(c1)OCO2)c1cc(C2CCCCN2S(=O)(=O)c2cccs2)on1 (stereo not drawn)	.	-7	-3	.	-3
CCOc1ccc(NS(=O)(=O)c2ccc(C(=O)NCCN3CCOCC3)cc2)cc1	32*	4	-1	2	6
CC(C)C[C@H]1CN(CCCC[C@@H]2CNC(=O)C(=O)N2CC2CCCCC2)C(=O)C(=O)N1CCc1ccccc1	.	-8	1	.	-8
O=C(O)c1ccccc1NS(=O)(=O)c1ccc(NN=Cc2ccccc2F)c([N+](=O)[O-])c1	51*	26	-5	-25	-2
CN1CCN(CC/C=C2/c3ccccc3Sc3ccc(S(=O)(=O)N(C)C)cc32)CC1	25*	-2	-4	4	-1
CCCCCCCC[n+]1cccc(C(=O)N(CC)CC)c1	-4	-1	4	3	-2
COc1ccc(-c2nnc(SCC(=O)Nc3ccc4cn[nH]c4c3)n2Cc2ccco2)cc1	.	-8	.	.	-1
CCn1c(=O)c(-c2cc(=O)[nH][nH]2)c(O)c2ccccc21	4	15	12	12	-1
COCCn1c(-c2ccc(SC)cc2)nc2c1c(=O)[nH]c(=O)n2CC(C)C	1	-12	-8	-4	-6
COC(=O)c1cc2c(c3c4cc(F)ccc4n(S(=O)(=O)c4ccccc4)c13)C(=O)N(Cc1ccc(N(C)C)cc1)C2	.	-2	4	.	7
COc1ccc(-c2cc(-c3ccco3)[nH]c(=O)c2C#N)cc1	30*	13	6	10	1
COc1cccc(NC(=O)n2ccc3ccc(-c4ccc5ccn(C(=O)Nc6cccc(OC)c6)c5c4)cc32)c1	.	-113	.	.	-10
CC1(OC(=O)c2cnc3ccccc3n2)C(=O)C=C2C=C(C3CC3)OC=C2C1=O (stereo not drawn)	50*	.	.	.	.
COCCNC(=S)N/N=C(\C)c1ccc(O)cc1	5	-7	-4	1	-1
O=S(=O)(O)c1cc(O)c2ccc(Nc3ccccc3)cc2c1	.	63*	35*	21	14
CSc1nnc(-c2ccccc2)c(-c2ccccc2)n1	-1	-2	3	-2	-4
N#C/C(=N\Nc1ccc(Cl)cc1)C(=O)c1ccccc1	27*	2	-2	9	4
CSc1nc2ccc(NS(=O)(=O)c3ccc(CNC(C)=O)cc3)cc2s1	32*	0	-2	1	-2
Cc1ccsc1C(=O)OCC(=O)NC1CCCC(C)C1C (stereo not drawn)	32*	3	-4	-4	9
COc1ccc(NC(=O)N(C)C[C@H]2Oc3ccc(NC(=O)Nc4c(C)noc4C)cc3C(=O)N([C@H](C)CO)C[C@H]2C)cc1	-7	4	4	3	17*
C/C=C/c1ccc([C@@H]2[C@H](CO)N(S(C)(=O)=O)[C@H]2CN(C)C(=O)CC)cc1	.	7	.	.	10
CC(C)C1N=C2c3ccccc3N=C(SCc3cc(=O)n4cc(Cl)ccc4n3)N2C1=O (stereo not drawn)	-4	3	-7	-4	19*
SMILES	pPAFAH inh	ABHD4 inh	TCR-CD3 inh	HTRA1 inh	SIAE inh
Cc1ccc(NS(=O)(=O)c2cccc(C(=O)NCC3CCCO3)c2)cc1 (stereo not drawn)	31*	-1	-8	-10	-6
O=S(=O)(c1ccc(Cl)s1)N1CCC(c2nc3ccccc3o2)CC1	.	1	.	.	-2
CC(OC(=O)c1ccc(NC(=O)CC#N)cc1)C(=O)NCCC1=CCCCC1 (stereo not drawn)	-17	-25	13	-21	-25
COc1c2ccccc2nn1C(C)C	.	1	-2	.	7
CCn1c(COc2ccc(Cl)cc2)nnc1SCC(=O)Nc1ccccc1-c1ccccc1	.	-9	.	.	-2
Cc1ccc(NS(=O)(=O)c2ccc3c(c2)oc(=O)n3C)cc1F	31*	-1	1	-5	-8
COC(=O)C1(C(=O)OC)C/C=C\CCN(S(=O)(=O)c2ccccc2[N+](=O)[O-])CC1	.	-4	-2	.	2
Clc1ccc(Cn2c(/C=C/c3ccco3)nc3ccccc32)cc1	33*	-2	0	-22	-5
O=C(CSc1ccccc1)NCC1(N2CCCCC2)CCCCC1	34*	-8	-10	-6	-2
Cc1ccc(-c2csc(Cc3nc(-c4ccc5c(c4)CCC(=O)N5)cs3)n2)cc1	26*	0	2	-28	2
CC1=Nc2ccccc2/C1=C\c1sc(Nc2ccc(C)cc2)nc1O	28*	20	-1	2	15
CCOc1ncccc1C(=O)OCC(=O)Nc1cc(C(C)(C)C)ccc1OC	28*	7	2	-9	-1
COc1cccc(CNC(=O)[C@H]2CCCN2C(=O)[C@H]2CCCN2C(=O)N2CCOCC2)c1	.	2	-1	.	1
NC(=S)N/N=C/c1ccc(-c2ccc(SC(F)F)cc2)o1	27*	13	-10	-4	11
COc1cc(/C=N/NC(=O)CSc2cc(C)c(Br)cc2C)ccc1O	8	-4	4	-16	10
CCOc1ccc(NS(=O)(=O)c2ccc(N)cc2)cc1	18	3	-8	2	-1
CC(=O)OC[C@]12CC[C@H]3[C@@](C)(CC[C@H]4C(C)(C)CCC[C@]34C)[C@@H]1C[C@H](C1=CC(=O)O[C@H]1OC(C)=O)O2	50*	.	.	.	.
Cc1ccc(-n2c(SCC(=O)C(C)(C)C)nnc2-c2cccc(C)c2)cc1	.	6	.	.	0
C=CCNC1CCC12CCC(c1ccccc1)CC2 (stereo not drawn)	.	3	.	.	-9
CCCCC(CC)CNS(=O)(=O)c1ccc2c(c1)CCN2C(=O)CCC(=O)O (stereo not drawn)	32*	-14	2	-7	-7
CC(=O)NC(c1cc(F)c2cccnc2c1O)C1CC1 (stereo not drawn)	0	2	1	16	-1
O=C1CC(Nc2ccc(N3CCOCC3)cc2)C(=O)N1c1ccccc1 (stereo not drawn)	17	.	.	14	.
Cc1nc2c(C(=O)NCCC3=CCCCC3)c[nH]n2c(=O)c1Cl	28*	-31	3	-11	6
CCOC(=O)c1c(-c2ccc(OC)cc2)oc2ccc(O)cc12	31*	-6	1	-35	-10
Cc1ccc[n+](C2C(c3ccc([N+](=O)[O-])cc3)C(C#N)=C([S-])NC2(O)C2CC2)c1 (stereo not drawn)	8	10	-9	4	-3
Cc1csc(NC(=O)c2ccc(COc3ccc(Cl)c(Cl)c3)o2)n1	.	4	.	.	-7
O=C(CC1SC(=O)N(c2ccccc2)C1=O)Nc1cccc2ccccc12 (stereo not drawn)	25*	-8	-3	-5	-8

Screens as filed in PubChem.
